Only some compounds are listed: those with a hit (about 0.073% of all), similar ones and a draw of the others.
Pf gamet viab – P. falciparum stage V gametocyte viability inhibition. P. falciparum stage V gametocytes, ATP luminescence, 24 h. inhibition, % at 10.9 µM. 0.065% of 150,000 active;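 active means inhibition above the mean plus 3 SD of compounds within the control limits, set per campaign, cut at about 38% in these data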;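 further: 0% = DMSO wells and 100% = medium only without gametocytes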
Biofilm kill mix – mixtures killing C. albicans biofilm | inhibition, % at 7.6 µM | 0.02% of 120,000 active | C. albicans biofilm persisters + clotrimazole, fluorescence viability; primary screen in compound mixtures of four per well;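 further: compounds exposed to preformed 24 h biofilms for 48 h; 0% = untreated biofilm control and 100% = clotrimazole plus chlorhexidine kill blank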
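Test system: C. albicans CAF4-2 wild-type biofilms; buffer or medium: RPMI/MOPS medium, pH 7.0; schedule: 24 h biofilm formation, then 48 h compound exposure, 37 °C; detection: Alamar Blue fluorescence; measure: percent inhibition of biofilm viability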
Starred values were filed as active, the others as inactive; x = no result shown.

SMILES	Pf gamet viab	Biofilm kill mix
CN(CC(=O)Nc1ccc2c(c1)CCC2)CC(=O)Nc1ccccc1Br	38.8*	5.8
O=C(CN1C(=O)/C(=C\c2cccc(F)c2)Oc2ccccc21)N1CCN(c2ccccn2)CC1	51.2*	20.6
O=C(NCc1ccc(F)cc1)C1CCCN1C(=O)Nc1cccc(F)c1 (centres undefined)	4.1	x
O=C(Nc1cccc2ccccc12)/C(=C/c1ccc([N+](=O)[O-])cc1)NC(=O)c1ccccc1	0.1	x
COc1ccc(NC(=O)CN(C)CC(=O)Nc2ccc3c(c2)CCC3)cc1	-4.1	8.3
COc1ccc(-n2c(-c3ccc(Br)cc3)c[n+]3c2CCc2ccccc2-3)cc1	x	25.1
O=C(CSc1ncccc1C(=O)O)NC12CC3CC(CC(C3)C1)C2	-26.0	15.4
Nc1nc(NC(=O)c2ccccc2)nn1-c1ccccc1	57.7*	13.3
Cc1ccnc(NC(c2cccnc2)c2ccc3cccnc3c2O)c1 (centres undefined)	-2.9	17.7
O=C(CN1C(=O)/C(=C\c2ccc(F)cc2)Oc2ccccc21)N1CCN(c2ccccn2)CC1	8.3	14.1
O=C(N/N=C/c1ccc(O)c(O)c1O)/C(=C/c1ccc([N+](=O)[O-])cc1)NC(=O)c1ccccc1	40.3*	x
N#CCC(=O)Nc1ccc(C(=O)OCC(=O)Nc2ccccc2Sc2ccccc2)cc1	39.9*	14.1
Cc1ccc2ccc(C(Nc3cccc(C(F)(F)F)c3)c3cccnc3)c(O)c2n1 (centres undefined)	39.0*	2.4
O=C(NN=C(Cc1ccccc1)Cc1ccccc1)C1CC1	-7.3	13.8
CC(=O)Nc1ccc(C(=O)OCC(=O)Nc2ccccc2Sc2ccccc2)cc1	-19.1	10.9
CC(C)c1ccc(-n2c(-c3ccccc3)c[n+]3c2CCc2ccccc2-3)cc1	-24.1	34.7*
CN1CCc2c(sc(/N=C/c3cc(C(C)(C)C)ccc3O)c2C#N)C1	3.7	21.7
Cc1ccc(N(CC(=O)NCCSc2nc3ccccc3s2)S(=O)(=O)c2ccccc2)c(C)c1	26.2	4.6
COc1ccc(C(=O)Nc2nc(N)n(-c3ccccc3)n2)cc1	-14.2	18.7

Assay outcomes from PubChem.
